The list is not random: actives were taken first. Their share in the collection is about 3.6%.
HIF act – HIF pathway transcriptional activators, primary screen, cell-based, U2OS HRE-luciferase, luminescence; U2OS HRE-luciferase reporter; normalized: DMSO 0%, desferrioxamine 100%; activation, % at 7.5 µM (by protocol); 0.32% of 300,000 active; AID 1910, 2009;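 active means mean activation of at least 10% of the iron chelator positive control signal, with at least half of replicates also reaching 10%; inconclusive means mean and replicate majority disagree about reaching 10%; inactive means mean and most replicates under 10%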
CSC inhib – cancer stem cell viability inhibitors, primary screen, luminescence | inhibition, % at 7.5 µM | AID 2717, 2010 | 1.1% of 300,000 active | cancer stem cell-like cells viability; in the data active means inhibition above about 75%; inconclusive means no clear call, values can overlap the other calls; tested in HMLE shEcad cells
Beta cell apopt – inhibitors of cytokine-induced beta cell apoptosis, primary screen, luminescence; INS-1E cytokine-induced death, ATP luminescence, 48 h; percent of positive-control rescue, neutral wells zero; AID 435005, 2010; protection from apoptosis, % (concentration not given with the values); 0.8% of 300,000 active;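 active means Every replicate reaches about 75%, or at least half do and their mean reaches it too, limit read from the data; inconclusive means At least half of replicates reach the limit but their mean does not; inactive means Under half of replicates reach the limit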;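 further: 0% = cytokine-treated negative control wells and 100% = positive control rescue; higher means more ATP so stronger rescue from cytokine killing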
SKKanGAS inh – S. pyogenes SKKanGAS growth inhibitors in kanamycin, primary screen, streptokinase expression inhibitor project, SKKanGAS strain, BacTiter-Glo luminescence | 6 h | 1.3% of 300,000 active | AID 1662, 2009 | inhibition, % at 7.5 µM;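 active means mean replicate score, as percent of positive control median, at least 50; inconclusive means mean below 50 but one replicate at or above 50; inactive means mean and every replicate below 50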;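 further: strain carries kanamycin resistance gene driven by streptokinase promoter and grows in 40 µg/ml kanamycin; loss of luminescence reflects streptokinase promoter inhibition or plain growth inhibition; 0% = median of DMSO wells and 100% = positive control at its reference dose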
PfHsp90 set2 – growth inhibition of PfHsp90-expressing yeast, primary screen, antimalarial PfHsp90 inhibitor project, S. cerevisiae, BacTiter-Glo luminescence, single point, set 2; BacTiter-Glo ATP, 48 h; yeast lacking PDR1 and PDR3 efflux regulators; inhibition, % at 9.4 µM; 0.32% of 310,000 active; AID 504621, 2011;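 active means every replicate shows inhibition above about 80%, whatever the replicate mean, limit read from the data; inconclusive means mean inhibition reaches the set limit but some replicate falls short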;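 further: 0% = DMSO neutral controls and 100% = 20 µM radicicol positive controls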
T cruzi inh – inhibitors of intracellular T. cruzi growth, primary screen, luminescence, NIH3T3 host cells; T. cruzi beta-gal in NIH3T3, 90 h; inhibition, % (test concentration not listed); 1.4% of 300,000 active; AID 1885, 2009;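 active means mean inhibition across valid replicates above about 55%, limit read from the data; inconclusive means mean below that limit but half or more replicates reach it; inactive means mean below it, under half of replicates reach it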;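 further: signal also drops with host cell toxicity which is not excluded here; 0% = plate median of DMSO wells and 100% = zero luminescence signal; higher percent means less beta-gal luminescence so fewer parasites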
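Assay system: NIH/3T3 host cells with β-galactosidase reporter T. cruzi; input: 5,000 host fibroblasts per well; compound: single 50 nL compound addition per well in DMSO; timing: ≥90 h infection period, 3 h prior cell attachment; measured by: GalScreen β-gal luminescence, detergent lysis, 60 min; evaluation: percent inhibition of parasite-derived β-gal signal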
* = called active by the depositor; ? = inconclusive; . = no result given; + = active, no number.

SMILES | HIF act | CSC inhib | Beta cell apopt | SKKanGAS inh | PfHsp90 set2 | T cruzi inh
Oc1ccc(/C=N/Nc2nc(-c3ccc(Cl)cc3)cc(C(F)(F)F)n2)cc1 | -2 | 85* | -3 | ? | 12 | 16
CN(C)c1ccc(C2(c3ccc(N(C)C)cc3)OC(=O)c3cc(N)ccc32)cc1 | 0 | 3 | 3 | -1 | -36 | -4
CN1/C(=C\C(=O)C[n+]2ccc(C(=O)c3ccccc3)cc2)C(C)(C)c2ccccc21 | 0 | 4 | 103* | 16 | 26 | 9
O=C(Nc1ccc(OC(=O)c2cccnc2)cc1)c1cccnc1 | 0 | -7 | -5 | -2 | . | -19
COc1ccc(CC(=O)NC(=S)NNC(=O)COc2c(C)cccc2C)cc1 | 0 | 2 | 4 | 97* | -10 | -29
COc1ccc(-c2cc(C(F)(F)F)nc(S(C)(=O)=O)n2)cc1 | 6 | 96* | -31 | -5 | . | -18
O=C(Nc1ccc2nc(-c3ccccc3)[nH]c2c1)c1ccco1 | 5 | -9 | . | -7 | . | 11
O=C1Cc2ccccc2N1c1ccccc1 | 0 | -8 | . | 3 | -7 | -1
CCCCCCCCOC(=O)c1c(CSC(=N)N)n(C)c2cc(Br)c(OC(C)=O)cc12 | -3 | 76* | -1 | 75* | . | 22
CC(=O)n1cc(N(C(=O)CCl)c2ccc(Cl)cc2)c2ccccc21 | -4 | 30 | 1 | 14 | . | 66*
CCCCCCCCNC(C)C(O)c1ccc(SC(C)C)cc1 (stereo not drawn) | 0 | 102* | 117* | 0 | -35 | ?
COc1ccc2c(c1)N(C)/C(=C/c1cccc[n+]1C)S2 | 1 | 37 | 105* | 25 | 5 | 56*
CCC(C)(C)C(=O)O[C@H]1C[C@@H](C)C=C2C=C[C@H](C)[C@H](CC[C@@H]3C[C@@H](O)CC(=O)O3)[C@H]21 | -1 | 29 | 21 | 0 | 5 | 0
COc1ccc(C(C[N+](=O)[O-])C2(c3ccc(OC)c(OC)c3)C(=O)c3ccccc3C2=O)cc1 (stereo not drawn) | 1 | 89* | -2 | 22 | 105* | 9
CCOC(=O)c1c2ccc(OCC(=O)NN)cc2n2ccccc12 | 1 | 38 | -5 | 12 | -20 | -7
CCN1c2ccccc2NC2C1C(C(C)=O)C(=O)N2c1ccc(Cl)cc1 (stereo not drawn) | 0 | 3 | . | 15 | -5 | 17
O=C(C[n+]1cnn(CC(=O)c2ccc(Cl)cc2Cl)c1)c1ccc([N+](=O)[O-])cc1 | -1 | 21 | 7 | 93* | -36 | 7
C=CCn1c(SCC(=O)Nc2sccc2C(N)=O)nc2ccc(Cl)cc2c1=O | 0 | 3 | 25 | 35 | . | -14
CCOc1cc(CNCCc2ccc(S(N)(=O)=O)cc2)cc(Cl)c1OCc1ccccc1 | -1 | 18 | 51 | 7 | -23 | 58*
O=C(NC(=S)NCc1cccnc1)c1cccc2ccccc12 | 0 | -9 | -2 | -17 | -24 | 63*
CC1CN(C(=O)Cn2cc(SCC(=O)N3CCOCC3)c3ccccc32)CC(C)O1 (stereo not drawn) | 0 | 11 | -2 | 3 | 13 | -8
CN1/C(=C\C(=O)C[n+]2cccc(Br)c2)C(C)(C)c2ccccc21 | 0 | 19 | 100* | 1 | 29 | -14
CCN(CC)S(=O)(=O)c1cccc(-c2nnc(SCc3nc4ccccc4s3)o2)c1 | 3 | -14 | 1 | 4 | -17 | 22
Cn1c(N)c(S(=O)(=O)N2CCCC2)c(=O)n(C)c1=O | 0 | -18 | 1 | 0 | 5 | -17
Cc1ccc(OCCOCCN2CCCC2)c(Br)c1 | -1 | 24 | 1 | 7 | -1 | 57*
SMILES | HIF act | CSC inhib | Beta cell apopt | SKKanGAS inh | PfHsp90 set2 | T cruzi inh
CC(C)OCCCNC(=O)C1CCC(CNS(=O)(=O)c2cccc3nsnc23)CC1 (stereo not drawn) | 0 | -2 | -2 | 2 | -20 | -2
COc1cccc(CNc2ccc(N3CCCCC3)cc2)c1OC | . | 5 | 20 | . | -31 | .
O=C(Nc1nccs1)c1ccc(-c2ccc(Cl)cc2Cl)o1 | 5 | 23 | 5 | 16 | -8 | 4
CC(=NCc1cccc(Cl)c1)c1nc(-c2ccco2)oc1O | 1 | 100* | -4 | -2 | 4 | 2
CCO[C@@H]1OC(C(=O)NCc2ccccc2)=C[C@H](c2coc3ccccc3c2=O)[C@H]1CCCO | 0 | -18 | -11 | -2 | -2 | -6
c1ccc2c(NCCCN3CCOCC3)c3ccccc3nc2c1 | . | 51 | 104* | . | . | .
CC(C)Cc1csc(NC(=O)c2ccc(F)cc2)c1C(=O)O | 0 | 121* | -6 | 43 | -10 | -4
COc1ccc(C(=O)Nc2ccc(OCC(F)(F)C(F)F)c(C(F)(F)F)c2)cc1OC | 1 | 92* | 11 | 13 | -11 | 48
CC1CC(C)CN(S(=O)(=O)c2ccc(C(=O)Nc3nnc(-c4cccs4)o3)cc2)C1 (stereo not drawn) | 0 | 45 | . | 82* | -54 | 24
O=C(NC(=S)Nn1cnnc1)c1ccccc1Br | 1 | 2 | 0 | 3 | -23 | -4
COCCCNc1c2c(nc3nnnn13)CCCC2 | 0 | 5 | -6 | -1 | -13 | -8
Cc1c(C(=O)Nc2cc(S(=O)(=O)N3CCOCC3)ccc2N2CCOCC2)oc2ccccc12 | -1 | 8 | 13 | 9 | 27 | 75*
CCC(NC(=O)CCc1c(C)c2cc3c(C)c(C)oc3cc2oc1=O)C(=O)N[C@@H](Cc1ccccc1)C(=O)O (stereo partly drawn) | 0 | -13 | 2 | 61* | -1 | 3
COc1ccccc1C(=O)NC(=Nc1nc2ccccc2o1)NC(=O)c1ccccc1OC | 1 | 18 | 26 | 17 | 43 | 71*
COc1cccc(C2C3=C(N=c4s/c(=C\c5ccccc5O)c(=O)n42)c2ccccc2CC3)c1OC (stereo not drawn) | 616* | -10 | 7 | -4 | . | -9
CCCCOc1ccc(C(=O)CCN2CCOCC2)cc1 | 0 | -1 | 3 | -4 | 13 | 56*
CCc1nnc(NC(=O)C2CCN(C(=O)c3ccco3)CC2)s1 | 1 | 4 | 2 | -1 | -16 | -15
O=C(CC(=O)c1ccccc1)CC(O)(C=Cc1ccccc1)c1ccccc1 (stereo not drawn) | . | . | . | . | -1 | .
COc1cccc(CC(=O)Nc2ccc(F)c(S(=O)(=O)N3CCOCC3)c2)c1 | . | . | . | . | -1 | .
C#CCOCCOCCOCCNc1nc(N2CCOCC2)nc(N2CCN(C(=O)CCCCCCCCCCNC(=O)[C@H]([C@@H](C)CC)n3cc(CCCCN=C(N)N)nn3)CC2)n1 | . | 22 | -6 | . | -1 | .
